From ChEMBL document CHEMBL1833887, “Synthesis and evaluation of 7-substituted 4-aminoquinoline analogues for antimalarial activity” (J Med Chem, 2011)
Converted amounts (≈) assume the structure as drawn.

How the values were obtained:
[1] = Solubility of the compound at pH 7.4 after 18 hrs by UV spectroscopic analysis; format: physicochemical; conditions: buffer
Procedure, shortened: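 Kinetic solubility. A 10 mM stock is diluted 1:100 into PBS pH 7.4 and incubated 18 h at room temperature, then filtered; the filtrate is mixed 1:1 with 1-propanol. UV spectrum (250–500 nm) compared by AUC with a 1-propanol/PBS reference. Single experiment in triplicate.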

[2] = Permeability of the compound at pH 7.4 after 30 mins by PAMPA; format: ADME; conditions: read-out: permeability
Procedure, shortened: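 PAMPA at pH 7.4. A 10 mM DMSO stock is diluted into system solution buffer; its UV spectrum serves as reference. Membrane painted with GIT lipid, acceptor chamber holds acceptor solution buffer. Sandwich stirred for 30 min, aqueous boundary layer set to 40. Donor and acceptor UV spectra read at 250–500 nm. Permeability coefficient from the AUCs of reference, donor and acceptor. Single experiment in triplicate.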

[3] = Dissociation constant, pKa of the compound; format: physicochemical
[4] = system: Plasmodium falciparum; assay: Antimalarial activity against chloroquine-sensitive Plasmodium falciparum 3D7 infected in human erythrocytes assessed as reduction in parasitemia after 72 hrs by spectrophotometry; format: functional, organism-based; conditions: 3D7, 72 h
[5] = system: Plasmodium falciparum; assay: Antimalarial activity against chloroquine-resistant Plasmodium falciparum K1 infected in human erythrocytes assessed as reduction in parasitemia after 72 hrs by spectrophotometry; format: functional, organism-based; conditions: K1, 72 h
[6] = system: Plasmodium falciparum; assay: Ratio of EC50 for chloroquine-resistant Plasmodium falciparum K1 infected in human erythrocytes to EC50 for chloroquine-sensitive Plasmodium falciparum 3D7 infected in human erythrocytes; format: functional
[7] = system: HepG2; assay: Cytotoxicity against human HepG2 cells assessed as intracellular ATP level after 72 hrs by Celltiter-Glo luminescent assay; format: cell-based; conditions: HepG2, 72 h
[8] = Ratio of EC50 for human HepG2 cells to EC50 for Plasmodium falciparum 3D7 infected in human erythrocytes
[9] = Ratio of EC50 for human HepG2 cells to EC50 for Plasmodium falciparum K1 infected in human erythrocytes

c1ccc(-c2ccc3c(NCCCNCc4ccc5c(c4)OCO5)ccnc3c2)cc1
solubility at 18 h [1]: 32 µM (≈ 13.2 µg/mL)
Papp at 0.5 h [2]: 237 ×10⁻⁶ cm/s
pKa [3]: 9.47
EC50 [4]: 17 nM
EC50 [5]: 29 nM
Ratio EC50 [6]: 1.7
EC50 [7]: 4070 nM
Ratio EC50 [8]: 234
Ratio EC50 [9]: 138.9

COc1ccc(F)cc1CNCCCNc1ccnc2cc(Cc3ccc(C#N)cc3)ccc12
solubility at 18 h [1]: 4.2 µM (≈ 1.91 µg/mL)
Papp at 0.5 h [2]: 23 ×10⁻⁶ cm/s
pKa [3]: 9.47
EC50 [4]: 28 nM
EC50 [5]: 770 nM
Ratio EC50 [6]: 27.5
EC50 [7]: 6050 nM
Ratio EC50 [8]: 216.2
Ratio EC50 [9]: 7.9

COc1ccc(F)cc1CNCCCNc1ccnc2cc(CC(C)C)ccc12
solubility at 18 h [1]: 4.2 µM (≈ 1.66 µg/mL)
Papp at 0.5 h [2]: 23 ×10⁻⁶ cm/s
pKa [3]: 9.47
EC50 [4]: 89 nM
EC50 [5]: 2120 nM
Ratio EC50 [6]: 23.9
EC50 [7]: 2900 nM
Ratio EC50 [8]: 32.7
Ratio EC50 [9]: 1.4

COc1ccc(F)cc1CNCCCNc1ccnc2cc(Oc3ccccc3)ccc12
solubility at 18 h [1]: 14.5 µM (≈ 6.26 µg/mL)
Papp at 0.5 h [2]: 317 ×10⁻⁶ cm/s
pKa [3]: 9.28
EC50 [4]: 162 nM
EC50 [5]: 138 nM
Ratio EC50 [6]: 0.9
EC50 [7]: 1500 nM
Ratio EC50 [8]: 9
Ratio EC50 [9]: 11

COc1ccc(F)cc1CNCCCNc1ccnc2cc(Oc3cccc(N(C)C)c3)ccc12
solubility at 18 h [1]: 14.5 µM (≈ 6.88 µg/mL)
Papp at 0.5 h [2]: 317 ×10⁻⁶ cm/s
pKa [3]: 9.28
EC50 [4]: 7 nM
EC50 [5]: 31 nM
Ratio EC50 [6]: 4.7
EC50 [7]: 3300 nM
Ratio EC50 [8]: 514
Ratio EC50 [9]: 110

COc1ccccc1Oc1ccc2c(NCCCNCc3ccc4c(c3)OCO4)ccnc2c1
solubility at 18 h [1]: 14.5 µM (≈ 6.63 µg/mL)
Papp at 0.5 h [2]: 317 ×10⁻⁶ cm/s
pKa [3]: 9.28
EC50 [4]: 14 nM
EC50 [5]: 517 nM
Ratio EC50 [6]: 37.7
EC50 [7]: 5900 nM
Ratio EC50 [8]: 427
Ratio EC50 [9]: 11

c1coc(CNCCCNc2ccnc3cc(C4CCCCC4)ccc23)c1
solubility at 18 h [1]: 4.2 µM (≈ 1.53 µg/mL)
Papp at 0.5 h [2]: 23 ×10⁻⁶ cm/s
pKa [3]: 9.47
EC50 [4]: 118 nM
EC50 [5]: 3900 nM
Ratio EC50 [6]: 33.1
EC50 [7]: 4760 nM
Ratio EC50 [8]: 40.4
Ratio EC50 [9]: 1.2

c1coc(CNCCCNc2ccnc3cc(-c4cccc5ccccc45)ccc23)c1
solubility at 18 h [1]: 32 µM (≈ 13 µg/mL)
Papp at 0.5 h [2]: 237 ×10⁻⁶ cm/s
pKa [3]: 9.47
EC50 [4]: 31 nM
EC50 [5]: 1300 nM
Ratio EC50 [6]: 41.2
EC50 [7]: 5600 nM
Ratio EC50 [8]: 178.2
Ratio EC50 [9]: 4.3

COc1cccc(CNCCCNc2ccnc3cc(Cc4cc(C)cc(C)c4)ccc23)c1O
solubility at 18 h [1]: 4.2 µM (≈ 1.91 µg/mL)
Papp at 0.5 h [2]: 23 ×10⁻⁶ cm/s
pKa [3]: 9.47
EC50 [4]: 9 nM
EC50 [5]: 1360 nM
Ratio EC50 [6]: 160
EC50 [7]: 2680 nM
Ratio EC50 [8]: 315.8
Ratio EC50 [9]: 2

COc1ccc(F)cc1CNCCCNc1ccnc2cc(-c3ccc(F)cc3)ccc12
solubility at 18 h [1]: 32 µM (≈ 13.9 µg/mL)
Papp at 0.5 h [2]: 237 ×10⁻⁶ cm/s
pKa [3]: 9.47
EC50 [4]: 18 nM
EC50 [5]: 97 nM
Ratio EC50 [6]: 5.5
EC50 [7]: 770 nM
Ratio EC50 [8]: 44
Ratio EC50 [9]: 7.9

CC(C)(C)c1ccc(-c2ccc3c(NCCCNCc4ccc5c(c4)OCO5)ccnc3c2)cc1
solubility at 18 h [1]: 32 µM (≈ 15 µg/mL)
Papp at 0.5 h [2]: 237 ×10⁻⁶ cm/s
pKa [3]: 9.47
EC50 [4]: 223 nM
EC50 [5]: 490 nM
Ratio EC50 [6]: 2.2
EC50 [7]: 1370 nM
Ratio EC50 [8]: 6.2
Ratio EC50 [9]: 2.8

COc1cccc(CNCCCNc2ccnc3cc(CCC(C)C)ccc23)c1O
solubility at 18 h [1]: 4.2 µM (≈ 1.71 µg/mL)
Papp at 0.5 h [2]: 23 ×10⁻⁶ cm/s
pKa [3]: 9.47
EC50 [4]: 22 nM
EC50 [5]: 8000 nM
Ratio EC50 [6]: 365.3
EC50 [7]: 5390 nM
Ratio EC50 [8]: 245.9
Ratio EC50 [9]: 0.7

COc1cccc(Oc2ccc3c(NCCCNCc4ccco4)ccnc3c2)c1
solubility at 18 h [1]: 14.5 µM (≈ 5.85 µg/mL)
Papp at 0.5 h [2]: 317 ×10⁻⁶ cm/s
pKa [3]: 9.28
EC50 [4]: 9 nM
EC50 [5]: 153 nM
Ratio EC50 [6]: 17.4
EC50 [7]: 15500 nM
Ratio EC50 [8]: 1763
Ratio EC50 [9]: 102

COc1cccc(CNCCCNc2ccnc3cc(-c4ccc(C(C)(C)C)cc4)ccc23)c1O
solubility at 18 h [1]: 32 µM (≈ 15 µg/mL)
Papp at 0.5 h [2]: 237 ×10⁻⁶ cm/s
pKa [3]: 9.47
EC50 [4]: 251 nM
EC50 [5]: 418 nM
Ratio EC50 [6]: 1.7
EC50 [7]: 690 nM
Ratio EC50 [8]: 2.8
Ratio EC50 [9]: 1.7
